Screens deposited in PubChem BioAssay by several laboratories.
In the library only some 3.9% were active in any assay of this set; here they are far more common.
ABCB6 inh MLPCN – blocks the human ABCB6 transporter | 360,000 tested, 0.19% active | K562-ABCB6 porphyrin accumulation, flow cytometry, 1 h; hits give low values | fluorescence ratio to DMSO, % at 10 µM | Q9NP58;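 active means fluorescence ratio to DMSO below 75%, the collection mean minus 3 SD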;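 further: signal is porphyrin accumulated inside mitochondria; 100% equals median channel fluorescence of DMSO control wells; lower ratio means ABCB6 inhibition with less porphyrin fluorescence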
HIF act – HIF pathway transcriptional activation | U2OS HRE-luciferase reporter, luminescence; normalized: DMSO 0%, desferrioxamine 100% | activation, % at 7.5 µM (by protocol) | 300,000 tested, 0.32% active;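 active means mean activation of at least 10% of the iron chelator positive control signal, with at least half of replicates also reaching 10%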
FXN GAA850 act – frataxin GAA850 promoter activation. HEK293 lucGAA850 FXN promoter luciferase reporter, 24 h; percent of 10 µM SAHA response. activation, % at 6 µM. 360,000 tested, 0.56% active;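 active means activation above the average of all compounds screened plus 3 SD, cutoff fixed separately per campaign, cut at about 7.5% in these data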;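 further: 0% = DMSO wells and 100% = 10 µM SAHA wells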
SR-BI HDL uptake – mouse SR-BI HDL lipid transfer inhibition; ldlA[mSR-BI] CHO cells, DiI-HDL uptake fluorescence, 3 h; inhibition, % at 12.5 µM; 320,000 tested, 0.96% active; AID 488896;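 active means mean replicate inhibition of at least 70% and a set share of replicates each scoring 70 or more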;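 further: 0% = median of neutral control wells and 100% = median of positive control wells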
SR-BI DiI-HDL act – enhances SR-BI lipid uptake from DiI-HDL; CHO ldlA[mSR-BI] cells, DiI-HDL uptake fluorescence, 3 h; 100 = double the neutral-control signal; activation, % at 12.5 µM; 320,000 tested, 0.096% active; AID 504775;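 active means mean replicate activation of at least 60% and every replicate at or above 60%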;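 further: 0% = median plate neutral-control signal and 100% = twice that signal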
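Assay system: LDL receptor-deficient CHO ldlA cells overexpressing murine SR-BI / Medium: BSA-supplemented, HEPES-buffered Ham's F12, pH 7.4 / Probe or stimulus: DiI-labelled HDL at 10 µg/mL final / Timing: compound with DiI-HDL co-incubation, 3 h at 37 °C / Technique: bottom-read cell fluorescence after medium removal, ex 550/em 595 nm / Measure: HDL uptake via cellular fluorescence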
AHR act – human AHR activation. P35869. AHR-responsive luciferase reporter cells, luminescence. activation, % at 5 µM. 320,000 tested, 2.5% active. AID 2796; in the data active means activation above about 47%;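 further: 0% = vehicle wells and 100% = reference agonist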
Numbers without * were called inactive; ? = inconclusive; . = no result given.

SMILES	ABCB6 inh MLPCN	HIF act	FXN GAA850 act	SR-BI HDL uptake	SR-BI DiI-HDL act	AHR act
C[C@@H]1CN([C@@H](C)CO)C(=O)Cc2cc(NC(=O)Nc3ccc(C(F)(F)F)cc3)ccc2O[C@@H]1CN(C)S(=O)(=O)c1ccc(Cl)cc1	92	.	-1	-90	90*	8
Cc1ccc(C(=O)N/C(=C/c2ccco2)C(=O)O)cc1	96	0	3	-11	11	5
O=C(c1ccco1)N1CCCC(c2nc3c(nnn3Cc3ccccc3)c(=O)[nH]2)C1 (configuration not stated)	99	-1	3	-29	29	-1
Cc1cc(NC(=O)c2cc(-c3ccc(C)c(C)c3)nc3ccccc23)no1	94	1	3	69	-69	58*
OCCNc1nc(Nc2cccc(O)c2)nc2ccccc12	99	-1	2	.	.	19
O=c1cc(-c2ccc(Cl)cc2)[nH]c2ccccc12	.	1	.	.	.	23
COc1ccc(NC(=O)Nc2ccc3c(c2)OCO3)c(C)c1	105	1	2	-19	19	67*
O=c1c(Br)c(N2CCOCC2)cnn1-c1ccccc1	99	3	3	-8	8	0
COc1ccc2c(c1)cc(C(=O)N[C@H](C(=O)N1CCC[C@H]1C(=O)O)C(C)C)n2C	99	0	0	-5	5	7
O=C(N=Nc1c(O)[nH]c2ccccc12)c1cc(-c2cccs2)[nH]n1	98	0	0	-159	?	84*
CN(CC(=O)Nc1ccc(Cl)cc1)C(=O)c1cccc(S(=O)(=O)NCc2ccccc2)c1	98	1	2	17	-17	-2
O=C(Nc1ccccn1)c1ccco1	94	1	2	-21	21	2
CC(=O)N(c1cccc(Cl)c1)c1nc(C)cc(C)c1C#N	94	0	1	-15	15	9
Cn1c(=O)n(Cc2ccccc2)c(=O)c2c1nc1n2CCS1	101	0	0	-13	13	0
CCCCOC(=O)c1ccc(-c2ccc(/C=N/NC(=S)NCC)o2)cc1	96	2	2	88*	-88	9
Cc1cc(S(=O)(=O)ON2C(=O)c3ccccc3C2=O)ccc1F	103	37*	0	-8	8	-1
O=C(/C=C/c1ccc(O)cc1)c1ccc(NC2=C(N3CCCCC3)C(=O)c3ccccc3C2=O)cc1	101	.	-7	90*	-90	4
Cc1ccc(C)c(N2CCN(C(=S)Nc3ccc4nc(N5CCOCC5)cc(C)c4c3)CC2)c1	99	1	2	87*	-87	28
CCN(C(=O)COC(=O)c1c(C)noc1C)C1CCS(=O)(=O)C1 (configuration not stated)	97	0	0	-21	21	7
O=C(Nc1ccc([N+](=O)[O-])cc1)Nc1nc(-c2ccc(Cl)s2)cs1	89	-3	-11	84*	-84	-1
COc1ccc(C(=O)N2CCN(C(=O)c3ccc(-c4ccccc4)cc3)CC2)cc1OC	99	0	3	45	-45	0
COc1cc2sc3ccc(-c4ccc5[nH]ccc5c4)cc3c(=O)c2cc1OC	94	4	4	75*	-75	-3
Cc1sc(NC(=O)/C=C/c2ccc(C(C)C)cc2)c(C#N)c1C	100	0	-3	78*	-78	2
COc1ccc(C(=O)O/N=C(\N)c2ccccn2)c(OC)c1	103	-2	-3	7	-7	15
CCOc1ccc(N(CC(=O)N2CCC(Cc3ccccc3)CC2)S(C)(=O)=O)cc1	99	0	-2	-16	16	-3
SMILES	ABCB6 inh MLPCN	HIF act	FXN GAA850 act	SR-BI HDL uptake	SR-BI DiI-HDL act	AHR act
COc1cccc(Nc2nc(NCCO)c3ccccc3n2)c1	104	2	-3	-13	13	49*
CC(C)(C)NC(=O)CSc1ncccc1-c1nc2ccccc2[nH]1	99	0	0	-5	5	14
Cc1sc2nc(CN3CCN(S(=O)(=O)c4cccc5nonc45)CC3)[nH]c(=O)c2c1C	24*	-3	2	12	-12	0
CCOC(=O)Cn1c2c(c(=N)c3c1CCC3)CCCC2	99	0	3	3	-3	-4
Cc1ccc(S(=O)(=O)c2ccsc2NC(=O)c2ccccc2)cc1	96	.	0	-11	11	.
O=C(c1cccc(F)c1F)N1CCCc2ccccc21	101	-18	0	7	-7	51*
O=[N+]([O-])c1ccc(S(=O)(=O)Nc2ccc3c(c2)OCCO3)cc1	100	1	3	-10	10	0
CCOC(=O)c1cnn(-c2ccccn2)c1N	90	3	2	16	-16	-5
Cc1nn(C)c(C(=O)NC(=S)Nc2ccccc2O)c1Cl	100	-1	1	-15	15	54*
O=C(O)CCn1c2ccccc2c2nc3ccccc3nc21	100	-18	6	-8	8	60*
O=C(NCC(=O)N1CCN(c2ccccc2)CC1)c1ccc(Br)o1	99	0	2	-2	2	5
O=C(c1cc(COc2cccc(C(F)(F)F)c2)on1)N1CCc2ccccc2C1	97	0	1	-1	1	0
Cc1c(NS(=O)(=O)c2cccs2)cccc1-c1nc2cccnc2s1	102	2	3	.	.	4
CCOC(=O)N1CCC(NC(=O)CSCc2cnn(-c3ccccc3)c2-n2cccc2)CC1	101	0	8.3*	34	-34	0
C/C(=C\C(=O)c1ccccc1)NNC(=O)c1ccc(Cl)cc1	96	1	1	91*	-91	2
COc1ccccc1-c1nnc(NC(=O)C(C)Sc2nncn2C)s1 (configuration not stated)	97	0	1	12	-12	35
COc1cc(-c2noc(C)c2C(=O)NCCO)cc(OC)c1OC	97	0	-1	-1	1	0
O=C(NNC(=O)c1ccc2nonc2c1)Nc1ccc(Cl)cc1	97	0	3	.	.	77*
Cc1cccc(OCCCCCn2ccnc2)c1C	98	0	-1	-2	2	22
Cc1ccc(-n2[nH]c(C)c(/C=N/c3ccccn3)c2=O)cc1	98	0	2	-9	9	11
CCOc1ccccc1NC(=O)CSc1nnc2ccc(-c3cccnc3)nn12	99	-1	2	22	-22	49*
CC(C)n1ncc2c(C(=O)Nc3cccc(C#N)c3)cc(C3CC3)nc21	97	.	-1	75*	-75	5
